{"source": "ChEMBL document CHEMBL4725261", "about": "“Design, synthesis and evaluation of carbamate-linked uridyl-based inhibitors of human ST6Gal I” (Bioorg Med Chem, 2020)"}
{"molecular_target": "T1, Beta-galactoside alpha-2,6-sialyltransferase 1 (Rattus norvegicus, UniProt P13721)", "T1 sequence (P13721 whole entry)": "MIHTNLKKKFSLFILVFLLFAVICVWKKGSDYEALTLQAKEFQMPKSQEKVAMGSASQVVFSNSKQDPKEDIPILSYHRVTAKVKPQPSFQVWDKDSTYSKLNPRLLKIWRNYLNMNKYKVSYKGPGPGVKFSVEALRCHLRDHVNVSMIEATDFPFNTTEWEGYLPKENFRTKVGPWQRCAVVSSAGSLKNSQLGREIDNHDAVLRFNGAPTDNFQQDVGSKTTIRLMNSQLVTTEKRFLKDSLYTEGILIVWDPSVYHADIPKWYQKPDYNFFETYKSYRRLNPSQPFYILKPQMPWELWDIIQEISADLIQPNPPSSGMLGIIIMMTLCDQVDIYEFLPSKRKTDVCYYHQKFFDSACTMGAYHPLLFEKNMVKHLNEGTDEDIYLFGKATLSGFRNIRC", "assay": "Inhibition of rat liver ST6Gal-1 using […] measured up to 20 mins by HPLC analysis", "details": "not given", "units": {"Ki": "µM"}}
{"smiles": "Nc1ccn([C@@H]2O[C@H](COP(=O)(O)O[C@@H](c3cccc(Oc4ccccc4)c3)P(=O)(O)O)[C@@H](O)[C@H]2O)c(=O)n1", "Ki": 0.07}
{"tested_on": "MIA PaCa-2", "assay": "Cytotoxicity against human MIA PaCa-2 cells assessed as reduction in cell viability at 200 uM after 24 to 48 hrs by MTS assay", "assay_type": "cell-based", "details": "mia paca-2, 200 µM, time 24-48 hrs"}
{"smiles": "O=C(NC[C@H]1O[C@@H](n2ccc(=O)[nH]c2=O)[C@H](O)[C@@H]1O)OC(c1cccc(Oc2ccccc2)c1)P(=O)([O-])[O-].[Na+].[Na+]", "note": "(stereo in doubt; 28a-(s))", "Activity": "Non-Toxic"}
{"smiles": "O=C(NC[C@H]1O[C@@H](n2ccc(=O)[nH]c2=O)[C@H](O)[C@@H]1O)OC(c1ccc(F)c(Oc2ccccc2)c1)P(=O)([O-])[O-].[Na+].[Na+]", "note": "(stereo in doubt; 28b-(s))", "Activity": "Non-Toxic"}
{"smiles": "O=C(NC[C@H]1O[C@@H](n2ccc(=O)[nH]c2=O)[C@H](O)[C@@H]1O)OC(c1ccc(F)cc1)P(=O)([O-])[O-].[Na+].[Na+]", "note": "(stereo in doubt; 28c-(s))", "Activity": "Non-Toxic"}
{"smiles": "O=C(NC[C@H]1O[C@@H](n2ccc(=O)[nH]c2=O)[C@H](O)[C@@H]1O)OC(c1cccc(F)c1)P(=O)([O-])[O-].[Na+].[Na+]", "note": "(stereo in doubt; 28d-(s))", "Activity": "Non-Toxic"}
{"smiles": "CCCOc1cccc(C(OC(=O)NC[C@H]2O[C@@H](n3ccc(=O)[nH]c3=O)[C@H](O)[C@@H]2O)P(=O)([O-])[O-])c1.[Na+].[Na+]", "note": "(stereo in doubt; 28e-(s))", "Activity": "Non-Toxic"}
{"smiles": "COc1cccc(C(OC(=O)NC[C@H]2O[C@@H](n3ccc(=O)[nH]c3=O)[C@H](O)[C@@H]2O)P(=O)([O-])[O-])c1.[Na+].[Na+]", "note": "(stereo in doubt; 28f-(s))", "Activity": "Non-Toxic"}
{"smiles": "COc1ccc(C(OC(=O)NC[C@H]2O[C@@H](n3ccc(=O)[nH]c3=O)[C@H](O)[C@@H]2O)P(=O)([O-])[O-])cc1.[Na+].[Na+]", "note": "(stereo in doubt; 28g-(s))", "Activity": "Non-Toxic"}
{"smiles": "COc1ccc(C(OC(=O)NC[C@H]2O[C@@H](n3ccc(=O)[nH]c3=O)[C@H](O)[C@@H]2O)P(=O)([O-])[O-])cc1OC1CCCC1.[Na+].[Na+]", "note": "(stereo in doubt; 28h-(s))", "Activity": "Non-Toxic"}
{"smiles": "O=C(NC[C@H]1O[C@@H](n2ccc(=O)[nH]c2=O)[C@H](O)[C@@H]1O)OC(c1ccc(OC2CCCC2)cc1)P(=O)([O-])[O-].[Na+].[Na+]", "note": "(stereo in doubt; 28i-(s))", "Activity": "Non-Toxic"}
{"smiles": "O=C(NC[C@H]1O[C@@H](n2ccc(=O)[nH]c2=O)[C@H](O)[C@@H]1O)OC(c1ccccc1)P(=O)([O-])[O-].[Na+].[Na+]", "note": "(stereo in doubt; 28j-(s))", "Activity": "Non-Toxic"}
{"smiles": "O=C(NC[C@H]1O[C@@H](n2ccc(=O)[nH]c2=O)[C@H](O)[C@@H]1O)OC(c1cc2ccccc2s1)P(=O)([O-])[O-].[Na+].[Na+]", "note": "(stereo in doubt; 28k-(s))", "Activity": "Non-Toxic"}
{"smiles": "O=C(NC[C@H]1O[C@@H](n2ccc(=O)[nH]c2=O)[C@H](O)[C@@H]1O)OC(c1csc2ccccc12)P(=O)([O-])[O-].[Na+].[Na+]", "note": "(stereo in doubt; 28l-(s))", "Activity": "Non-Toxic"}
{"smiles": "Nc1ccn([C@@H]2O[C@H](CNC(=O)OC(c3cccc(Oc4ccccc4)c3)P(=O)([O-])[O-])[C@@H](O)[C@H]2O)c(=O)n1.[Na+].[Na+]", "note": "(stereo in doubt; 30-(s))", "Activity": "Non-Toxic"}
{"molecular_target": "T1, Beta-galactoside alpha-2,6-sialyltransferase 1", "assay": "Inhibition of rat liver ST6Gal-1 by HPLC-based assay", "details": "not given", "units": {"Ki": "µM"}}
{"smiles": "CC(=O)N[C@H]1[C@@H](Oc2ccccc2)OC([C@@H](OP(=O)(O)OC[C@H]2O[C@@H](n3ccc(N)nc3=O)[C@H](O)[C@@H]2O)P(=O)(O)O)=C[C@@H]1O", "Ki": 0.029}
{"molecular_target": "T2, Beta-galactoside alpha-2,6-sialyltransferase 1 (Homo sapiens, UniProt P15907)", "T2 sequence (P15907 whole entry)": "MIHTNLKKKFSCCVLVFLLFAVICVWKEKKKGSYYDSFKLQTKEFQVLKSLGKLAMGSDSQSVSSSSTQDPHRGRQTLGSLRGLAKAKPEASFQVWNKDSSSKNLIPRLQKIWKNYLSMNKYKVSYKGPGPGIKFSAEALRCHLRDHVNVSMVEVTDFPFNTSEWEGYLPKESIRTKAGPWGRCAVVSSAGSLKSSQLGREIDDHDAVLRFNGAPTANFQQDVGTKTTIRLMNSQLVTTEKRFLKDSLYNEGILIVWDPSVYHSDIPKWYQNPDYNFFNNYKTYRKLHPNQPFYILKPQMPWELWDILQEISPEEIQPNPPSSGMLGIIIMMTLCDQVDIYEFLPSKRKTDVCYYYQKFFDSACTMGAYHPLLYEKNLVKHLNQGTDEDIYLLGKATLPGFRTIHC", "assay": "Displacement of fluorescent probe from human ST6Gal-1 by fluorescence polarization assay", "details": "not given", "units": {"Kd": "µM"}}
{"smiles": "Nc1ccn([C@@H]2O[C@H](COP(=O)(O)O[C@@H](c3cccc(NC(=O)c4ccc(C(=O)O)c(-c5c6ccc(=O)cc-6oc6cc(O)ccc56)c4)c3)P(=O)(O)O)[C@@H](O)[C@H]2O)c(=O)n1", "Kd": 0.022}
{"smiles": "Nc1ccn([C@@H]2O[C@H](COP(=O)(O)O[C@H](c3cccc(NC(=O)c4ccc(C(=O)O)c(-c5c6ccc(=O)cc-6oc6cc(O)ccc56)c4)c3)P(=O)(O)O)[C@@H](O)[C@H]2O)c(=O)n1", "Kd": 0.009}
{"molecular_target": "T2, Beta-galactoside alpha-2,6-sialyltransferase 1", "assay": "Inhibition of recombinant human N-terminal 6His-tagged ST6Gal-1 (Glu44 to Cys406 residues)", "details": "not given", "procedure,_shortened": "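Recombinant human ST6Gal I activity was measured in a luminescence microplate assay, and inhibition was expressed as Ki.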", "units": {"Ki": "µM"}}
{"smiles": "O=C(NC[C@H]1O[C@@H](n2ccc(=O)[nH]c2=O)[C@H](O)[C@@H]1O)OC(c1ccc(F)cc1)P(=O)(O)O", "note": "(stereo in doubt; 28c-(l))", "Ki": 1.1}
{"smiles": "O=C(NC[C@H]1O[C@@H](n2ccc(=O)[nH]c2=O)[C@H](O)[C@@H]1O)OC(c1ccc(F)cc1)P(=O)([O-])[O-].[Na+].[Na+]", "note": "(stereo in doubt; 28c-(s))", "Ki": 306}
{"smiles": "O=C(NC[C@H]1O[C@@H](n2ccc(=O)[nH]c2=O)[C@H](O)[C@@H]1O)OC(c1cccc(F)c1)P(=O)([O-])[O-].[Na+].[Na+]", "note": "(stereo in doubt; 28d-(s))", "Ki": 19.2}
{"smiles": "CCCOc1cccc(C(OC(=O)NC[C@H]2O[C@@H](n3ccc(=O)[nH]c3=O)[C@H](O)[C@@H]2O)P(=O)(O)O)c1", "note": "(stereo in doubt; 28e-(l))", "Ki": 20.3}
{"smiles": "O=C(NC[C@H]1O[C@@H](n2ccc(=O)[nH]c2=O)[C@H](O)[C@@H]1O)OC(c1ccc(OC2CCCC2)cc1)P(=O)(O)O", "note": "(stereo in doubt; 28i-(l))", "Ki": 11.5}
{"smiles": "O=C(NC[C@H]1O[C@@H](n2ccc(=O)[nH]c2=O)[C@H](O)[C@@H]1O)OC(c1ccc(OC2CCCC2)cc1)P(=O)([O-])[O-].[Na+].[Na+]", "note": "(stereo in doubt; 28i-(s))", "Ki": 55.5}
{"smiles": "O=C(NC[C@H]1O[C@@H](n2ccc(=O)[nH]c2=O)[C@H](O)[C@@H]1O)OC(c1cc2ccccc2s1)P(=O)([O-])[O-].[Na+].[Na+]", "note": "(stereo in doubt; 28k-(s))", "Ki": 8.5}
